The text below walks through data of ChEMBL document CHEMBL4627260, “Optimisation of estrogen receptor subtype-selectivity of a 4-Aryl-4H-chromene scaffold previously identified by virtual screening” (Bioorg Med Chem, 2020).

In general, IC50 refers to the concentration at which inhibition is half-maximal. By half-life is commonly meant how long it takes for the measured level to halve.

For series [1], the system named is MCF7. As to the kind of experiment: Toxicity in human MCF7 cells assessed as cell death at 10 uM incubated for 72 hrs by LDH assay relative to control. The class given is cell-based. The settings on record: mcf7, 72 h. A digest of the protocol: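 LDH release assay (CytoTox 96). MCF-7 cells seeded at 1×10^4 cells/well for 24 h, dosed with ethanol vehicle (1% v/v) and incubated 72 h. Medium mixed with substrate for 20 min at room temperature in dark, stopped, absorbance read at 490 nm. Lysis is percent of a lysis-solution control (100% lysis, 45 min); three experiments in triplicate, mean ± SEM.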

For another series, the target named is Estrogen receptor beta (Homo sapiens, UniProt Q92731). Kind of series: Displacement of fluorescent estrogen ligand from recombinant human full length untagged ERbeta expressed in baculovirus infected insect cells incubated in dark for 2 hrs by Beacon single-tube fluorescent polarization assay.
Sequence of Estrogen receptor beta (Q92731 whole entry): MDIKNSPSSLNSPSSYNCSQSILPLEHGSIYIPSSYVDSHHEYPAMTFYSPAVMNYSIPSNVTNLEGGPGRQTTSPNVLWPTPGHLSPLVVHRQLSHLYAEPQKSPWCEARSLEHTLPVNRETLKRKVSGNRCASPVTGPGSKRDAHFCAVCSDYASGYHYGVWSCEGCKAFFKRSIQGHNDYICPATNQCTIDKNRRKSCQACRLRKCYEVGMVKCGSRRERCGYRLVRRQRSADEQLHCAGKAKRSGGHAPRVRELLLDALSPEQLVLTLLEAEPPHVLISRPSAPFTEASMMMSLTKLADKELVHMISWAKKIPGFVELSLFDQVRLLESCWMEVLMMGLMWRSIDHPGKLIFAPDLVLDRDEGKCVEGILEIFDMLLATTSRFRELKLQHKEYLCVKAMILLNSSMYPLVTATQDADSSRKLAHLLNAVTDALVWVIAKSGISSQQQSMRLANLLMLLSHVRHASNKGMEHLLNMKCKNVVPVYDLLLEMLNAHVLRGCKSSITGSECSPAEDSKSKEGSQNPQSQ
The next series has as its target T1, Estrogen receptor (Homo sapiens, UniProt P03372).
T1 sequence (P03372 whole entry): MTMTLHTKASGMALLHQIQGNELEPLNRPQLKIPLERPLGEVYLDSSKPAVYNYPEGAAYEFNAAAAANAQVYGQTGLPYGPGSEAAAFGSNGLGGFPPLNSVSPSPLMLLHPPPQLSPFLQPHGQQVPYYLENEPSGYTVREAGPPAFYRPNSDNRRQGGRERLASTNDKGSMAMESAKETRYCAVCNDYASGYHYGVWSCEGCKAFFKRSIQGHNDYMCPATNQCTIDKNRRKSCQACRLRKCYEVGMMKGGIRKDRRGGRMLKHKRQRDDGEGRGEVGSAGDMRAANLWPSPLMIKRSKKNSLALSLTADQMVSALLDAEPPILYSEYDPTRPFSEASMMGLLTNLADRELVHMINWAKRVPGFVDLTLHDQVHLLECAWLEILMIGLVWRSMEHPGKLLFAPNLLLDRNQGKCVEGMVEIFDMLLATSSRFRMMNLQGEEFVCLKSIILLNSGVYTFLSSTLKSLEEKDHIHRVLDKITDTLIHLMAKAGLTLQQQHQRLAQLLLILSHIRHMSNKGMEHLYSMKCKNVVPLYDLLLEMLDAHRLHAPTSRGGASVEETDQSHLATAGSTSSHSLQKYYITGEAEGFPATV
As to the kind of experiment: Displacement of fluorescent estrogen ligand from recombinant human full length untagged ERalpha expressed in baculovirus infected insect cells incubated in dark for 2 hrs by Beacon single-tube fluorescent polarization assay.

Series [2] relates to MCF7. Kind of series: Antiproliferative activity against human MCF7 cells assessed as inhibition of cell viability after 72 hrs by MTT assay. The settings on record: MCF7, 72 h. It is filed as functional, cell-based. In outline:
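MCF-7 cells grown in Eagle's MEM with 10% fetal calf serum, 2 mM L-glutamine, penicillin/streptomycin and 1% non-essential amino acids. Seeded at 2.5×10^4 cells/mL, 24 h at 37 °C, 5% CO2. Dosed from ethanol stocks at 1 nM–100 μM final (vehicle 1% v/v ethanol), 72 h. MTT 1 mg/mL for 2 h in dark, DMSO solubilisation, absorbance 595 nm. Viability relative to vehicle; mean ± S.E.M., at least two experiments in triplicate.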

Series [3] can be described thus: Chemical stability of the compound in pH 7.4 phosphate buffer assessed as half life by HPLC method. The class given is physicochemical. In outline: (§1)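 Stock of 5 mg compound in 10 mL mobile phase; 30 μL diluted into 1 mL phosphate buffer (pH 4, 7.4 or 9, British Pharmacopoeia). Injected immediately and sampled at 0, 5, 30, 60, 90, 120 min and 21 h. HPLC with UV detection at 254 nm, acetonitrile:water 80:20 mobile phase, 1 mL/min over 10 min.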

Series [4] is described as follows: Chemical stability of the compound in phosphate buffer at pH 4 assessed as compound remaining after 30 mins by HPLC method. It is filed as physicochemical. The settings on record: read-out: Stability. In outline: as §1
Series [5] is described as follows: Chemical stability of the compound in pH 9 phosphate buffer assessed as half life by HPLC method. It is filed as physicochemical. A digest of the protocol: as §1
Series [6] is described as follows: Stability in human plasma assessed as half life by HPLC method. It is filed as ADME, cell-free. A digest of the protocol: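 Human blood plasma (2.0 mL) mixed with PBS containing 10% DMSO (1.6 mL) and pre-warmed to 37 °C. Compound added as 400 μL of a 1.0 mg/mL stock. Aliquots of 100 μL quenched in 900 μL acetonitrile, centrifuged and filtered. Sampled every 15 min for 1 h, then hourly to 3 h, plus 24 h. C18 reverse-phase HPLC at 25 °C, H2O:ACN:MeOH mobile phase, 1.0 mL/min.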

Molecules are shown by their SMILES.

For the compound `CCOC(=O)C1=C(N)Oc2cc(O)ccc2C1c1ccc(OCCN2CCOCC2)cc1` (configuration not stated), the Activity in the series with MCF7 [1] is 0%. Besides, the IC50 turned out to be 2.44 µM on Estrogen receptor beta, 0.22 µM at Estrogen receptor and 18.8 µM in the series on MCF7 [2].

With `CCCCOC(=O)C1=C(N)Oc2cc(O)ccc2C1c1ccc(OCCN2CCCC2)cc1` (configuration not stated), the figures for the IC50 at Estrogen receptor beta, at Estrogen receptor and with MCF7 [2] were 6.55 µM, 0.02 µM and 7.73 µM, respectively.

For the compound `CCOC(=O)C1=C(N)Oc2cc(O)ccc2C1c1ccc(OCCN2CCCC2)cc1` (configuration not stated), the Activity in the series with MCF7 [1] amounted to 0%. Besides, the values for the IC50 on Estrogen receptor beta, at Estrogen receptor and with MCF7 [2] were 3.1 µM, 1.41 µM and 27.3 µM, respectively.

As for `CCCCOC(=O)C1=C(N)Oc2cc(O)ccc2C1c1ccc(OCCN2CCCCC2)cc1` (configuration not stated), the half-life in series [3], in series [5] and in series [6] was greater than 24 h in each case. Besides, the remaining at 0.5 h in series [4] turned out to be 32%. The IC50 on Estrogen receptor beta came out at 2.35 µM; on Estrogen receptor, 0.03 µM; in the series with MCF7 [2], 31.8 µM.

As for `CCOC(=O)C1=C(N)Oc2cc(O)ccc2C1c1ccc(O)cc1` (configuration not stated), the IC50 in the series on MCF7 [2] is greater than 100 µM.

In the case of `COC(=O)C1=C(N)Oc2cc(O)ccc2C1c1ccc(OCCN2CCCC2)cc1` (configuration not stated), the Activity with MCF7 [1] was determined as 0%. The IC50 was determined as 0.35 µM on Estrogen receptor beta, 0.02 µM on Estrogen receptor and 19.6 µM in the series with MCF7 [2].

`CC/C(=C(\c1ccccc1)c1ccc(OCCN(C)C)cc1)c1ccccc1` [TAMOXIFEN]: in the series on MCF7 [1], the Activity was determined as 13.4%.

On to `COC(=O)C1=C(N)Oc2cc(O)ccc2C1c1ccc(O)cc1` (configuration not stated), for which the IC50 on Estrogen receptor beta is 10 µM; on Estrogen receptor, 0.79 µM; in the series with MCF7 [2], greater than 100 µM.

For `CC(C)(C)OC(=O)C1=C(N)Oc2cc(O)ccc2C1c1ccc(OCCN2CCCC2)cc1` (configuration not stated), the IC50 on Estrogen receptor beta turned out to be 0.67 µM; on Estrogen receptor it was 0.01 µM; with MCF7 [2], 10 µM.

`N#CC1=C(N)Oc2cc(O)ccc2C1c1ccccc1` (configuration not stated): the IC50 is 8.39 µM at Estrogen receptor beta, greater than 10 µM at Estrogen receptor and greater than 100 µM with MCF7 [2].

On to `CCOC(=O)C1=C(N)Oc2cc(O)ccc2C1c1ccccc1` (configuration not stated), for which the IC50 at Estrogen receptor beta was 0.61 µM; on Estrogen receptor it was 2.36 µM; in the series with MCF7 [2], greater than 100 µM.

As for `N#CC1=C(N)Oc2cc(O)ccc2C1c1ccc(OCCN2CCOCC2)cc1` (configuration not stated), in the series on MCF7 [1], the Activity worked out at 0%. Moreover, the results for the IC50 on Estrogen receptor beta, at Estrogen receptor and in the series on MCF7 [2] were greater than 50 µM, 14 µM and 35.3 µM, respectively.

With `CCOC(=O)C1=C(N)Oc2cc(O)ccc2C1c1ccc(OCCN2CCCCC2)cc1` (configuration not stated), the half-life in series [3], in series [5] and in series [6] was greater than 24 h throughout. The Activity in the series on MCF7 [1] is recorded as 0%. In addition, the remaining at 0.5 h in series [4] was 27%. Besides, the IC50 on Estrogen receptor beta came out at 0.06 µM; at Estrogen receptor it was 0.02 µM; with MCF7 [2] it was 8.75 µM.

Consider `N#CC1=C(N)Oc2cc(O)ccc2C1c1ccc(OCCN2CCCC2)cc1` (configuration not stated), for which the IC50 at Estrogen receptor beta was greater than 10 µM; on Estrogen receptor, 0.89 µM; with MCF7 [2], greater than 50 µM.

Regarding `CC(C)(C)OC(=O)C1=C(N)Oc2cc(O)ccc2C1c1ccc(OCCN2CCCCC2)cc1` (configuration not stated), the results for the IC50 at Estrogen receptor beta, on Estrogen receptor and in the series with MCF7 [2] were 0.37 µM, 0.09 µM and 2.65 µM, respectively.

Consider `COC(=O)C1=C(N)Oc2cc(O)ccc2C1c1ccc(OCCN2CCCCC2)cc1` (configuration not stated), for which the Activity in the series on MCF7 [1] is listed as 0%. Also, the IC50 at Estrogen receptor beta is 0.22 µM; at Estrogen receptor it was 0.05 µM; in the series on MCF7 [2], 16.2 µM.

For `COC(=O)C1=C(N)Oc2cc(O)ccc2C1c1ccccc1` (configuration not stated), the IC50 was 1.59 µM on Estrogen receptor beta, 3.3 µM on Estrogen receptor and 10.8 µM in the series with MCF7 [2].

Take `COC(=O)C1=C(N)Oc2cc(O)ccc2C1c1ccc(OCCN2CCOCC2)cc1` (configuration not stated): the IC50 at Estrogen receptor beta is 0.63 µM; on Estrogen receptor it was 109 µM; in the series on MCF7 [2] it was greater than 100 µM.

Turning to `CCOC(=O)C1=C(N)Oc2cc(O)ccc2C1c1ccc(OC)c(OC)c1` (configuration not stated), in the series on MCF7 [2], the IC50 was greater than 100 µM.

Consider `CCOC(=O)C1=C(N)Oc2cc(O)ccc2C1c1ccc(OCc2ccccc2)cc1` (configuration not stated), for which the IC50 on Estrogen receptor beta is greater than 100 µM; on Estrogen receptor, 40.3 µM; in the series with MCF7 [2], 4.5 µM.

Regarding `N#CC1=C(N)Oc2cc(O)ccc2C1c1ccc(OCCN2CCCCC2)cc1` (configuration not stated), the IC50 on Estrogen receptor beta stood at 10.4 µM; on Estrogen receptor it was 1.47 µM; in the series on MCF7 [2] it was 23.2 µM.

Take `CCOC(=O)C1=C(N)Oc2cc(O)ccc2C1c1ccc(OCC)cc1` (configuration not stated): the IC50 with MCF7 [2] is greater than 100 µM.
